Experimental data reported in ChEMBL document CHEMBL3352507, “Preparation and antimalarial activity of a novel class of carbohydrate-derived, fused thiochromans” (Eur J Med Chem, 2014).

How the values were obtained:
Plasmodium falciparum [1] = test: Antimalarial activity against Plasmodium falciparum 3D7 after 48 hrs by parasite lactate dehydrogenase assay; type: functional, organism-based; details: 3D7, 48 h
Outline: (§1)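 Parasite survival read by parasite lactate dehydrogenase (pLDH) assay. Single-concentration prescreen at […]; compounds with 0–15% survival were taken to dose–response. Ten three-fold serial dilutions in triplicate, incubated 48 h in a gassed airtight box, developed with NBT/PES. IC50 from sigmoidal curve of % survival relative to control against log concentration.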

Plasmodium falciparum [2] = test: Antimalarial activity against Plasmodium falciparum FCR3 after 48 hrs by parasite lactate dehydrogenase assay; type: functional, organism-based; details: FCR3, 48 h; outline: as §1
[3] = Cytotoxicity against human WI38 cells after 48 hrs by SRB assay; type: cell-based; details: WI-38, 48 h
Outline: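 WI-38 human fetal lung fibroblasts (passages 21–50) in EMEM with 10% FBS, 2 mM L-glutamine and gentamicin, at 37 °C and 5% CO2. Seeded at 10 000 cells/well, grown 24 h, then given compound in DMSO diluted in medium to 5 concentrations for 48 h. Cells were fixed with cold 50% TCA and stained with SRB, and dye was read at 540 nm. IC50 by non-linear regression against untreated controls.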

[4] = Cytotoxicity against human WI38 cells assessed as cell viability at 100 uM after 48 hrs by SRB assay; type: cell-based, WI-38; details: read-out: Activity
Outline: (§2)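 WI-38 fibroblasts (passages 21–50) were seeded at 10 000 cells/well for 24 h, then exposed for 48 h to compound dissolved in DMSO and diluted in medium. Viable cells were fixed with cold 50% trichloroacetic acid and stained with sulforhodamine B. Bound dye was extracted with 10 mM Tris base and read at 540 nm. Viability relative to drug-free cells.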

[5] = Cytotoxicity against human WI38 cells assessed as cell viability at 10 uM after 48 hrs by SRB assay; type: cell-based, WI-38; details: read-out: Activity; outline: as §2
[6] = Cytotoxicity against human WI38 cells assessed as cell viability at 1 uM after 48 hrs by SRB assay; type: cell-based, WI-38; details: read-out: Activity; outline: as §2
[7] = Cytotoxicity against human WI38 cells assessed as cell viability at 0.1 uM after 48 hrs by SRB assay; type: cell-based, WI-38; details: read-out: Activity; outline: as §2
[8] = Cytotoxicity against human WI38 cells assessed as cell viability at 0.01 uM after 48 hrs by SRB assay; type: cell-based, WI-38; details: read-out: Activity; outline: as §2

| SMILES | IC50 (Plasmodium falciparum [1]) | IC50 (Plasmodium falciparum [2]) | IC50 [3] | viability at 48 h, 100 µM [4] | viability at 48 h, 10 µM [5] | viability at 48 h, 1 µM [6] | viability at 48 h, 0.1 µM [7] | viability at 48 h, 0.01 µM [8] |
| --- | --- | --- | --- | --- | --- | --- | --- | --- |
| CC(C)(C)c1ccc2c(c1)[C@H]1O[C@H](COCc3ccccc3)[C@@H](OCc3ccccc3)[C@H](OCc3ccccc3)[C@H]1C[S@+]2[O-] | 0.3 µM | 0.33 µM | > 100 µM | 55.9% | 92.8% | 100% | 102% | 102% |
| Cc1cccc2c1[S@+]([O-])C[C@@H]1[C@@H](OCc3ccccc3)[C@H](OCc3ccccc3)[C@@H](COCc3ccccc3)O[C@H]21 | 6.29 µM | 4.34 µM | > 100 µM | 52.5% | 88.2% | 95.5% | 99.3% | 101% |
| [O-][S@@+]1C[C@@H]2[C@@H](OCc3ccccc3)[C@H](OCc3ccccc3)[C@@H](COCc3ccccc3)O[C@@H]2c2c1ccc1ccccc21 | 3.55 µM | 0.52 µM | > 100 µM | 89% | 93.7% | 96% | 92.5% | 96% |
| Cc1cccc2c1[S@@+]([O-])C[C@@H]1[C@@H](OCc3ccccc3)[C@H](OCc3ccccc3)[C@@H](COCc3ccccc3)O[C@H]21 | 4.13 µM | 2.76 µM | > 100 µM | 67.1% | 84.7% | 99.2% | 99.5% | 102% |
| Cc1ccc2c(c1)[C@H]1O[C@H](COCc3ccccc3)[C@@H](OCc3ccccc3)[C@H](OCc3ccccc3)[C@H]1CS2 | > 100 µM | 3.37 µM | > 100 µM | 72.8% | 90% | 97% | 96.3% | 97% |
| O=S1(=O)C[C@@H]2[C@@H](OCc3ccccc3)[C@H](OCc3ccccc3)[C@@H](COCc3ccccc3)O[C@@H]2c2ccccc21 | > 100 µM | 3.95 µM | > 100 µM | 67.8% | 92.4% | 97% | 97% | 97.8% |
| Cc1ccc2c(c1)[C@H]1O[C@H](COCc3ccccc3)[C@@H](OCc3ccccc3)[C@H](OCc3ccccc3)[C@H]1C[S@+]2[O-] | > 100 µM | 4.11 µM | > 100 µM | 69.7% | 95.9% | 99.1% | 101% | 103% |
